Legend:
[1] = target: Carbonic anhydrase 9 (Homo sapiens, UniProt Q16790); assay: Inhibition of human recombinant carbonic anhydrase 9 pre-incubated for 15 mins by stopped-flow CO2 hydration assay
How it was run: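 Recombinant human enzyme, produced in-house. CO2 1.7–17 mM. Initial rates taken over 10-100 s from at least six traces, with the uncatalysed rate subtracted. Inhibitor diluted in water from 0.1 mM stock down to 0.01 nM, preincubated with enzyme at room temperature. Three determinations.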

[2] = target: Carbonic anhydrase 2 (Homo sapiens, UniProt P00918); assay: Inhibition of human recombinant carbonic anhydrase 2 pre-incubated for 15 mins by stopped-flow CO2 hydration assay

| Ki [1] [nM] | Structure (SMILES) | Ki [2] [µM] |
| --- | --- | --- |
| 779 | COc1cccc(/C=C/C(=O)C[C@@H]2O[C@H](COC(C)=O)[C@@H](OC(C)=O)[C@H](OC(C)=O)[C@H]2OC(C)=O)c1 |  |
| 615 | COc1cccc(/C=C/C(=O)C[C@@H]2O[C@H](CO)[C@@H](O)[C@H](O)[C@H]2O)c1 | > 50 |
| 936 | COc1ccc(/C=C/C(=O)C[C@@H]2O[C@H](CO)[C@H](O)[C@H](O)[C@H]2O)cc1OC |  |
| 3860 | COc1cccc(/C=C/C(=O)C[C@@H]2O[C@H](CO)[C@H](O)[C@H](O)[C@H]2O)c1 | > 50 |
| 93 | COc1cccc(/C=C/C(=O)C[C@@H]2O[C@H](COC(C)=O)[C@H](OC(C)=O)[C@H](OC(C)=O)[C@H]2OC(C)=O)c1 |  |
| 840 | COc1ccc(/C=C/C(=O)C[C@@H]2O[C@H](CO)[C@@H](O)[C@H](O)[C@H]2O)cc1OC |  |

| Structure (SMILES) | Ki [1] [nM] | Ki [2] [µM] |
| --- | --- | --- |
| COc1ccc2cc(/C=C/C(=O)C[C@@H]3O[C@H](CO)[C@H](O)[C@H](O)[C@H]3O)ccc2c1 | 485 | > 50 |
| COc1ccc(/C=C/C(=O)C[C@@H]2O[C@H](COC(C)=O)[C@@H](OC(C)=O)[C@H](OC(C)=O)[C@H]2OC(C)=O)cc1OC | 753 |  |
| COc1ccc2cc(/C=C/C(=O)C[C@@H]3O[C@H](CO)[C@@H](O)[C@H](O)[C@H]3O)ccc2c1 | 462 | > 50 |
| COc1ccc(/C=C/C(=O)C[C@@H]2O[C@H](COC(C)=O)[C@H](OC(C)=O)[C@H](OC(C)=O)[C@H]2OC(C)=O)cc1OC | 773 |  |

Source: ChEMBL document CHEMBL3352068 (Bioorg Med Chem, 2014)
